We go through 9 compounds from ChEMBL document CHEMBL5038571, “Design and Synthesis of EZH2-Based PROTACs to Degrade the PRC2 Complex for Targeting the Noncatalytic Activity of EZH2” (J Med Chem, 2021).

Active and inactive are the calls of the source. The rule behind the calls is not given here.

In assay [1] the target is Histone-lysine N-methyltransferase EZH2 (Homo sapiens, UniProt Q15910). Type of assay: cell-based, Sf9.
Assay [2] addresses T1, Protein cereblon/Histone-lysine N-methyltransferase EZH2 (Homo sapiens) (UniProt Q15910+Q96SW2). As to the kind of experiment: PROTAC activity at CRBN E3 ligase/EZH2 in PRC2 complex in human WSUDLCL2 cells assessed as reduction in EZH2 level at 2.5 uM measured after 48 hrs by Western blot analysis. It counts as cell-based. The gist of the method: (§1)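 WSU-DLCL-2 cells exposed 48 h to PROTAC or control analogues at 2.5 μM, with thalidomide and EPZ6438 at 10 μM; PRC2 subunit levels then read by western blot.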
(In general: In western blotting, separated proteins are transferred to a membrane and probed.)

Assay [3] has as its target T1, Protein cereblon/Histone-lysine N-methyltransferase EZH2 (Homo sapiens). As to the kind of experiment: PROTAC activity at CRBN E3 ligase/EZH2 in PRC2 complex in human WSUDLCL2 cells assessed as reduction in SUZ12 level at 2.5 uM measured after 48 hrs by Western blot analysis. It counts as cell-based. The gist of the method:
as §1

Assay [4] has the same target. As to the kind of experiment: PROTAC activity at CRBN E3 ligase/EZH2 in PRC2 complex in human WSUDLCL2 cells assessed as reduction in EED level at 2.5 uM measured after 48 hrs by Western blot analysis. It counts as cell-based. Put shortly:
as §1

The target is the same in assay [5]. As to the kind of experiment: PROTAC activity at CRBN E3 ligase/EZH2 in PRC2 complex in human WSUDLCL2 cells assessed as reduction in RbAp48 level at 2.5 uM measured after 48 hrs by Western blot analysis. Type of assay: cell-based. The gist of the method:
as §1

The target is the same in assay [6]. As to the kind of experiment: PROTAC activity at CRBN E3 ligase/EZH2 in PRC2 complex in human WSUDLCL2 cells assessed as reduction in H3K27me3 level at 1 uM incubated for 48 hrs by Western blot analysis. It counts as cell-based. The gist of the method: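 WSU-DLCL-2 cells treated 48 h (1 μM for the single-concentration screen), lysed; SDS-PAGE, nitrocellulose transfer, 5% milk block, primary antibody 4 °C overnight, chemiluminescence. Bands quantified by densitometry, normalized to GAPDH, expressed relative to DMSO-treated cells; mean ± SD of three independent experiments, t-test.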

Histone-lysine N-methyltransferase EZH2, sequence (Q15910 whole entry): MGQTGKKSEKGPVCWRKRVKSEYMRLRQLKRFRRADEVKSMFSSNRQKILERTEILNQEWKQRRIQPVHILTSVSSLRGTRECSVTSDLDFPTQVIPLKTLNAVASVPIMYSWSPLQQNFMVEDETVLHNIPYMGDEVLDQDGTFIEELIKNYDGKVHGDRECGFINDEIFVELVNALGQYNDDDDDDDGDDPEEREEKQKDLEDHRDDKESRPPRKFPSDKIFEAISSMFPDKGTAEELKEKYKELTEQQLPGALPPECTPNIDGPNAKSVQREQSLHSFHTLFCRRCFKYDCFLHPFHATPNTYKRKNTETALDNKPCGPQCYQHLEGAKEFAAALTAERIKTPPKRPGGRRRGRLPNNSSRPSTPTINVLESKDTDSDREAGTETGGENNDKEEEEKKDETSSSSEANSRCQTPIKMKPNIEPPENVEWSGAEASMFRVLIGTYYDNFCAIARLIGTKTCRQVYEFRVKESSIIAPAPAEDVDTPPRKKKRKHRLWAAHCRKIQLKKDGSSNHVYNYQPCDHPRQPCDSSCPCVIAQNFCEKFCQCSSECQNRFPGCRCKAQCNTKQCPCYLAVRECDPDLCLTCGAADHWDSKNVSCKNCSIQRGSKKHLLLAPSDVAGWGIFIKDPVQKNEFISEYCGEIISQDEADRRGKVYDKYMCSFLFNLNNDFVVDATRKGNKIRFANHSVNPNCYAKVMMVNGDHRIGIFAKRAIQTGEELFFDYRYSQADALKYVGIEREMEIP
T1 sequence (Q15910 whole entry, looked up): as the sequence (Q15910 whole entry) above
T1 sequence (Q96SW2 whole entry, looked up): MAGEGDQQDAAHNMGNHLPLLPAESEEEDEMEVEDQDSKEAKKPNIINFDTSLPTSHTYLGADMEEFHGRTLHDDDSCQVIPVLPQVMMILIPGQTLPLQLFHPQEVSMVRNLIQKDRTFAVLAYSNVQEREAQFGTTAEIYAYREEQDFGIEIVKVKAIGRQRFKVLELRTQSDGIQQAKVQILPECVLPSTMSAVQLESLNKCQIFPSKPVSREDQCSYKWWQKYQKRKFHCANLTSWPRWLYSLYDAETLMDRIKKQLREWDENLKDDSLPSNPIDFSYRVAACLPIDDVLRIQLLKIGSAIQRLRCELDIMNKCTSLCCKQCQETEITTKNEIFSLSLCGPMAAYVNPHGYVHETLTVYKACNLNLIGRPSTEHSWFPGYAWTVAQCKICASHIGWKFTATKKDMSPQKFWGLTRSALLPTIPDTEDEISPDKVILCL

By IC50 is commonly meant the midpoint of a concentration-inhibition curve. A high value points to lower potency. For the compound `CCN(c1cc(-c2ccc(CN3CCN(CCCCCCOc4cccc5c4C(=O)N(C4CCC(=O)NC4=O)C5=O)CC3)cc2)cc(C(=O)NCc2c(C)cc(C)[nH]c2=O)c1C)C1CCOCC1` (stereo unspecified), the IC50 in assay [1] worked out at 3.9 nM. For the compound `CC[C@H](C)n1cc(C)c2c(C(=O)NCc3c(C)cc(C)[nH]c3=O)cc(-c3ccc(N4CCN(CCCCCCCOc5cccc6c5C(=O)N(C5CCC(=O)NC5=O)C6=O)CC4)nc3)cc21` (stereo partly specified), the IC50 in assay [1] came out at 6.3 nM. As to `CCN(c1cc(-c2ccc(CN3CCN(CCCCCCCOc4cccc5c4C(=O)N(C4CCC(=O)NC4=O)C5=O)CC3)cc2)cc(C(=O)NCc2c(C)cc(C)n(C)c2=O)c1C)C1CCOCC1` (stereo unspecified), in assay [1], inhibition was half-maximal at 23.3 nM (IC50). Besides, the outcome in assay [2], in assay [3], in assay [4] and in assay [5] was inactive. As for `CCN(c1cc(-c2ccc(CN3CCN(CCCCCCCCCCOc4cccc5c4C(=O)N(C4CCC(=O)NC4=O)C5=O)CC3)cc2)cc(C(=O)NCc2c(C)cc(C)[nH]c2=O)c1C)C1CCOCC1` (stereo unspecified), the outcome in assay [6] was Active. In addition, the IC50 in assay [1] came to 17 nM. In assay [1], `CC[C@H](C)n1cc(C)c2c(C(=O)NCc3c(C)cc(C)[nH]c3=O)cc(-c3ccc(N4CCN(CCCCCCOc5cccc6c5C(=O)N(C5CCC(=O)NC5=O)C6=O)CC4)nc3)cc21` (stereo partly specified) had an IC50 of 4 nM. This lies in the single-digit nanomolar range. Still for that read-out and setting: next, `CC[C@H](C)n1cc(C)c2c(C(=O)NCc3c(C)cc(C)[nH]c3=O)cc(-c3ccc(N4CCN(CCCCCOc5cccc6c5C(=O)N(C5CCC(=O)NC5=O)C6=O)CC4)nc3)cc21` (stereo partly specified): 5.8 nM. As for `CCN(c1cc(-c2ccc(CN3CCN(CCCCCCCCCCCOc4cccc5c4C(=O)N(C4CCC(=O)NC4=O)C5=O)CC3)cc2)cc(C(=O)NCc2c(C)cc(C)[nH]c2=O)c1C)C1CCOCC1` (stereo unspecified), the result in assay [6] was Active. In assay [1], this compound returned an IC50 of 30 nM. As for `CC[C@H](C)n1cc(C)c2c(C(=O)NCc3c(C)cc(C)[nH]c3=O)cc(-c3ccc(N4CCN(CCCCCCCCOc5cccc6c5C(=O)N(C5CCC(=O)NC5=O)C6=O)CC4)nc3)cc21` (stereo partly specified), the result in assay [6] was Active. Inhibition in assay [1] was half-maximal at 7.3 nM (IC50). In turn, `CCN(c1cc(-c2ccc(CN3CCN(CCCCCCCCCCCCOc4cccc5c4C(=O)N(C4CCC(=O)NC4=O)C5=O)CC3)cc2)cc(C(=O)NCc2c(C)cc(C)[nH]c2=O)c1C)C1CCOCC1` (stereo unspecified) showed an IC50 in assay [1] of 53 nM.
